In series [1] the target is Kappa-type opioid receptor (Homo sapiens) (UniProt P41145). The series is described as follows: Agonist activity at kappa-opioid receptor (unknown origin) at 10 uM after 90 mins by [35S]GTPgammaS binding assay. In kind it is functional. In short, it runs like this: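 KOR-containing membranes were incubated in duplicate with [35S]GTPγS (0.1–0.2 nM) and 10 µM peptide for 90 min at 22 °C in 50 mM HEPES, pH 7.4. Specific binding is total minus binding with 3 µM unlabeled GTPγS. Efficacy is expressed relative to the full agonist Dyn A(1-13)NH2, from at least two independent experiments.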
Sequence of Kappa-type opioid receptor (Homo sapiens) (P41145 whole entry): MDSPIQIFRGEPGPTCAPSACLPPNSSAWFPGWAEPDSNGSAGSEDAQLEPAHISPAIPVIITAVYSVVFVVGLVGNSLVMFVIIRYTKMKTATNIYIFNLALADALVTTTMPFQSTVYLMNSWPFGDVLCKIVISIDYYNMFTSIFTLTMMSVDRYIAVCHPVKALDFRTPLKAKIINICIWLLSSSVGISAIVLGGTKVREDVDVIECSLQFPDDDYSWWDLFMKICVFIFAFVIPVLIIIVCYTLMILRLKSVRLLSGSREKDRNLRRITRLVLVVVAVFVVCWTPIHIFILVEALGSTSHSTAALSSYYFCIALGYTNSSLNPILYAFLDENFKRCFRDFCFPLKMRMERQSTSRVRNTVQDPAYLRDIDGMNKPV
In general terms: Binding of GTPγS marks nucleotide exchange on a G protein.

For series [2] the target is unchanged. The series is described as follows: Antagonist activity at kappa-opioid receptor (unknown origin) assessed as inhibition of DynA(1-13)-induced [35S]-GTPgammaS binding after 90 mins. In kind it is functional. In short, it runs like this: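 Antagonism was measured in a [35S]GTPγS (0.1–0.2 nM) binding assay on KOR membranes, run in duplicate for 90 min at 22 °C in 50 mM HEPES, pH 7.4, with Dyn A(1-13)NH2 as the stimulating agonist. Specific binding is total minus binding with 3 µM GTPγS. KB was derived by Schild analysis from shifts of the agonist concentration-response curve, averaged over 2–5 independent experiments, with 95% confidence intervals.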

The species named for another series is Rattus norvegicus. Put plainly: Selectivity ratio, ratio of Ki for rat mu-opioid receptor to Ki for rat kappa-opioid receptor.
Series [3] in a line: Retention time of the compound by RP-HPLC. In kind it is physicochemical. The method in brief:
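Analytical RP-HPLC on a C18 column (5 µ, 300 Å, 4.6 × 50 mm). System 1: 5–50% acetonitrile in water, both with 0.1% TFA, over 45 min at 1 mL/min. System 2: 15–60% methanol/0.1% TFA over 45 min at 1.0 mL/min. System 3: 1–21% acetonitrile against aqueous 0.09 M TEAP, pH 2.5, over 40 min.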

The target of series [4] is Kappa-type opioid receptor (Rattus norvegicus, UniProt P34975). The series is described as follows: Displacement of [3H]diprenorphine from rat kappa-opioid receptor expressed in CHO cells after 90 mins by scintillation counter. In kind it is cell-based. In short, it runs like this:
(§1)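 Membranes from CHO cells stably expressing cloned rat KOR or MOR were incubated in triplicate with test peptide at 0.1 nM–10 µM for 90 min at 22 °C in 50 mM Tris, pH 7.4. […] Nonspecific binding was set with 10 µM unlabeled Dyn A(1-13)NH2 (KOR) or DAMGO (MOR). Ki is the mean ± S.E.M. of at least three independent experiments.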
On the technique in general: Displacement assays read how much labelled ligand stays bound in the presence of the test substance.

The target in series [5] is Kappa-type opioid receptor (Rattus norvegicus) (UniProt P34975). The series is described as follows: Displacement of [3H]diprenorphine from rat kappa-opioid receptor expressed in CHO cells after 90 mins by scintillation counter relative to zyklophin. In kind it is cell-based.
Sequence of Kappa-type opioid receptor (Rattus norvegicus) (P34975 whole entry): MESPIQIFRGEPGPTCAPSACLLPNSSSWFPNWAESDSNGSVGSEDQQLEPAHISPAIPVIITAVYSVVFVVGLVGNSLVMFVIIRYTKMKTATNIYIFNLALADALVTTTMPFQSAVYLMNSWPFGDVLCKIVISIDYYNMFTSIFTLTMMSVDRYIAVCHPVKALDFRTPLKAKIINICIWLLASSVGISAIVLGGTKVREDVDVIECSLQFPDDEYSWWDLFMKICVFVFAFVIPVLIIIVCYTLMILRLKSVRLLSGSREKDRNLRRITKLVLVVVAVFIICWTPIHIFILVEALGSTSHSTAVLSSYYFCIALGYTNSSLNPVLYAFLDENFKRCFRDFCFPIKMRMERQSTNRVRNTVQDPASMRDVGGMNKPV
For the next series, the target named is Mu-type opioid receptor (Rattus norvegicus, UniProt P33535). Put plainly: Displacement of [3H]DAMGO from rat mu-opioid receptor expressed in CHO cells after 90 mins by scintillation counter. In kind it is cell-based. The method in brief: as §1
Sequence of Mu-type opioid receptor (P33535 whole entry): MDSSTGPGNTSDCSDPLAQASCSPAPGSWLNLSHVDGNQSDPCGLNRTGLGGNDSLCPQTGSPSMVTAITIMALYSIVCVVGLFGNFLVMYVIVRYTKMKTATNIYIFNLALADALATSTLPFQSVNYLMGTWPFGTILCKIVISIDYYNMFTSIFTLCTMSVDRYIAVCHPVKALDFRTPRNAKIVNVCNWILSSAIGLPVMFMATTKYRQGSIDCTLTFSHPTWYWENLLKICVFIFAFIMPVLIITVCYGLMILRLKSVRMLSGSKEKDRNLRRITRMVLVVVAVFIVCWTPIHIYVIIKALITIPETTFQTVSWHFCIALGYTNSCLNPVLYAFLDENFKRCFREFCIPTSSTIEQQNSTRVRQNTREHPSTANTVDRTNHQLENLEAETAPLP

Activity calls are given as the source filed them. No cut-off for these calls is given here.

As a reminder, the Ki is the equilibrium dissociation constant of an inhibitor or competing ligand from its target. Lower therefore signals tighter binding.

Sequence of Kappa-type opioid receptor (P34975 whole entry): as the sequence (P34975 whole entry) above

In the case of `N=C(N)NCCC[C@@H]1NC(=O)[C@H](CCCNC(=N)N)NC(=O)[C@H](NC(=O)[C@H](Cc2ccccc2)NC(=O)CNC(=O)CNC(=O)[C@H](Cc2ccc(O)cc2)NCC2CC2)CC(=O)NC[C@@H](C(=O)N[C@@H](CCCNC(=N)N)C(=O)N2CCC[C@H]2C(=O)N[C@@H](CCCCN)C(N)=O)NC1=O`, the result in series [1] was Active.

With `C[C@@H]1NC(=O)[C@H](NC(=O)[C@H](Cc2ccccc2)NC(=O)CNC(=O)CNC(=O)[C@H](Cc2ccc(O)cc2)NCc2ccccc2)CC(=O)NC[C@@H](C(=O)N[C@@H](CCCNC(=N)N)C(=O)N2CCC[C@H]2C(=O)N[C@@H](CCCCN)C(N)=O)NC(=O)[C@H](CCCNC(=N)N)NC1=O`, the result in series [1] was inactive.

As for `C[C@H](NC(=O)CNC(=O)CNC(=O)[C@H](Cc1ccc(O)cc1)NCc1ccccc1)C(=O)N[C@@H]1CC(=O)NC[C@@H](C(=O)N[C@@H](CCCNC(=N)N)C(=O)N2CCC[C@H]2C(=O)N[C@@H](CCCCN)C(N)=O)NC(=O)[C@H](CCCNC(=N)N)NC(=O)[C@H](CCCNC(=N)N)NC1=O`, in series [1], the result was inactive.

With `N=C(N)NCCC[C@@H]1NC(=O)[C@H](CCCNC(=N)N)NC(=O)[C@H](NC(=O)[C@H](Cc2ccccc2)NC(=O)CNC(=O)CNC(=O)[C@H](Cc2ccc(O)cc2)NC(=O)c2ccccc2)CC(=O)NC[C@@H](C(=O)N[C@@H](CCCNC(=N)N)C(=O)N2CCC[C@H]2C(=O)N[C@@H](CCCCN)C(N)=O)NC1=O`, in series [1], the result was Active.

Turning to `C=CCN[C@@H](Cc1ccc(O)cc1)C(=O)NCC(=O)NCC(=O)N[C@@H](Cc1ccccc1)C(=O)N[C@@H]1CC(=O)NC[C@@H](C(=O)N[C@@H](CCCNC(=N)N)C(=O)N2CCC[C@H]2C(=O)N[C@@H](CCCCN)C(N)=O)NC(=O)[C@H](CCCNC(=N)N)NC(=O)[C@H](CCCNC(=N)N)NC1=O`, the outcome in series [1] was Active.

For `C[C@H](NCc1ccccc1)C(=O)NCC(=O)NCC(=O)N[C@@H](Cc1ccccc1)C(=O)N[C@@H]1CC(=O)NC[C@@H](C(=O)N[C@@H](CCCNC(=N)N)C(=O)N2CCC[C@H]2C(=O)N[C@@H](CCCCN)C(N)=O)NC(=O)[C@H](CCCNC(=N)N)NC(=O)[C@H](CCCNC(=N)N)NC1=O`, the outcome in series [1] was inactive.

Turning to `N=C(N)NCCC[C@@H]1NC(=O)[C@H](CCCNC(=N)N)NC(=O)[C@H](NC(=O)[C@H](Cc2ccccc2)NC(=O)CNC(=O)CNC(=O)[C@H](Cc2ccc(O)cc2)NCc2ccccc2)CC(=O)NCCC[C@@H](C(=O)N[C@@H](CCCNC(=N)N)C(=O)N2CCC[C@H]2C(=O)N[C@@H](CCCCN)C(N)=O)NC1=O`, in series [1], the outcome was Active.

As to `N=C(N)NCCC[C@@H]1NC(=O)[C@H](CCCNC(=N)N)NC(=O)[C@H](NC(=O)[C@H](Cc2ccccc2)NC(=O)CNC(=O)CNC(=O)[C@H](Cc2ccc(O)cc2)NCCc2ccccc2)CC(=O)NC[C@@H](C(=O)N[C@@H](CCCNC(=N)N)C(=O)N2CCC[C@H]2C(=O)N[C@@H](CCCCN)C(N)=O)NC1=O`, the outcome in series [1] was Active.

`C[C@@H]1NC(=O)[C@H](CCCNC(=N)N)NC(=O)[C@H](NC(=O)[C@H](Cc2ccccc2)NC(=O)CNC(=O)CNC(=O)[C@H](Cc2ccc(O)cc2)NCc2ccccc2)CC(=O)NCC(C(=O)N[C@@H](CCCNC(=N)N)C(=O)N2CCC[C@H]2C(=O)N[C@@H](CCCCN)C(N)=O)NC1=O` (some centres undefined): the outcome in series [2] and in series [1] was inactive.

As to `CC1NC(=O)C[C@@H](NC(=O)[C@H](Cc2ccccc2)NC(=O)CNC(=O)CNC(=O)[C@H](Cc2ccc(O)cc2)NCc2ccccc2)C(=O)N[C@@H](CCCNC(=N)N)C(=O)N[C@@H](CCCNC(=N)N)C(=O)NC1C(=O)N[C@@H](CCCNC(=N)N)C(=O)N1CCC[C@H]1C(=O)N[C@@H](CCCCN)C(N)=O` (some centres undefined), in the series listed under Rattus norvegicus, the Ratio Ki was found to be 8. Also, the result in series [1] was Active.

`C[C@H](NC(=O)[C@@H]1CNC(=O)C[C@@H](NC(=O)[C@H](Cc2ccccc2)NC(=O)CNC(=O)CNC(=O)[C@H](Cc2ccc(O)cc2)NCc2ccccc2)C(=O)N[C@@H](CCCNC(=N)N)C(=O)N[C@@H](CCCNC(=N)N)C(=O)N1)C(=O)N1CCC[C@H]1C(=O)N[C@@H](CCCCN)C(N)=O`: in series [1], the outcome was inactive.

Consider `N=C(N)NCCC[C@@H]1NC(=O)[C@H](CCCNC(=N)N)NC(=O)[C@H](NC(=O)[C@H](Cc2ccccc2)NC(=O)CNC(=O)CNC(=O)[C@@H](Cc2ccc(O)cc2)NCc2ccccc2)CC(=O)NC[C@@H](C(=O)N[C@@H](CCCNC(=N)N)C(=O)N2CCC[C@H]2C(=O)N[C@@H](CCCCN)C(N)=O)NC1=O`, for which, in series [3], the Retention_time amounted to 17.3 min.

As for `CC[C@H](C)[C@H](NC(=O)[C@H](CCCNC(=N)N)NC(=O)[C@H](CCCNC(=N)N)NC(=O)[C@@H](CC(N)=O)NC(=O)[C@H](Cc1ccccc1)NC(=O)CNC(=O)CNC(=O)[C@H](Cc1ccc(O)cc1)NCc1ccccc1)C(=O)N[C@@H](CCCNC(=N)N)C(=O)N1CCC[C@H]1C(=O)N[C@@H](CCCCN)C(N)=O`, the figures for the Ki (in series [4]; at Mu-type opioid receptor) were 412 nM and 2440 nM, respectively. Besides, the Ratio Ki in the series filed under Rattus norvegicus is 6. Besides, the fold change (FC) in series [5] was 0.23.

As to `CN[C@@H](Cc1ccc(O)cc1)C(=O)NCC(=O)NCC(=O)N[C@@H](Cc1ccccc1)C(=O)N[C@@H]1CC(=O)NC[C@@H](C(=O)N[C@@H](CCCNC(=N)N)C(=O)N2CCC[C@H]2C(=O)N[C@@H](CCCCN)C(N)=O)NC(=O)[C@H](CCCNC(=N)N)NC(=O)[C@H](CCCNC(=N)N)NC1=O`, the outcome in series [1] was Active.

(Values after ChEMBL document CHEMBL3632575, “Structure-Activity Relationships of the Peptide Kappa Opioid Receptor Antagonist Zyklophin” (J Med Chem, 2015).)
